Experimental data taken from ChEMBL document CHEMBL1156490, “TLR9 agonist acts by different mechanisms synergizing with bevacizumab in sensitive and cetuximab-resistant colon cancer xenografts” (2007).
Active and inactive are the calls of the source. The rule behind the calls is not given here.

How the values were obtained:
[1] = system: Homo sapiens; assay: Antitumor activity in cetuximab-resistant human GEO-CR tumor xenografted BALB/c mouse at 1 mg/kg, ip administered 3 times per week for 4 weeks; assay type: functional, organism-based; set-up: dose 1 mg/kg
How it was run: (§1)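 Athymic nude mice, five weeks old, received s.c. GEO, LS174T or GEO-CR colon cancer cells (10^7 per mouse) in Matrigel. Tumors were detected after 7 days and groups of 10 were randomized. Dosing was i.p. at 1 mg/kg three times per week for 4 weeks. Tumor volume = π/6 × larger diameter × (smaller diameter)². Groups were compared by Student's t test.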

[2] = system: HUVEC; assay: Inhibition of migration in HUVEC at 1 uM by wound healing assay; assay type: functional, cell-based; settings: Homo sapiens
[3] = Potentiation of bevacizumab-induced antitumor activity in cetuximab-resistant human GEO-CR tumor xenografted BALB/c mouse assessed tumor volume at 1 mg/kg, ip; assay type: functional; settings: route intraperitoneal
How it was run: (§2)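 Athymic nude mice, five weeks old, received s.c. GEO, LS174T or GEO-CR cells (10^7 per mouse) in Matrigel and were randomized at day 7, 10 per group. Dosing was i.p. 1 mg/kg three times weekly plus i.p. bevacizumab 5 mg/kg twice weekly, on days 7–11, 14–18 and 21–25; only the first agent continued on days 28–32. Tumor volume = π/6 × larger × (smaller diameter)². Analysis was by Student's t test.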

[4] = system: HUVEC; assay: Inhibition of VEGF-stimulated network formation in HUVEC at 1 uM; assay type: functional, cell-based; settings: Homo sapiens
How it was run: (§3)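 HUVEC (4 × 10^5) in RPMI 1640 were seeded on solidified Matrigel (prepared 30 min at 37°C), with or without 1 μM test agent. Cultures were kept at 37°C and photographed at 0 and 24 h to assess capillary tube and network formation.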

[5] = system: Homo sapiens; assay: Inhibition of hVEGF level in human GEO tumor xenografts in BALB/c mouse at 1 mg/kg, ip three times a week for 4 weeks measured after 8 weeks by ELISA; assay type: functional, organism-based; set-up: dose 1 mg/kg
How it was run: (§4)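 Serum was taken from killed xenograft-bearing mice and assayed by sandwich ELISA. Plates were coated overnight at 4°C with anti-hVEGF or anti-mVEGF polyclonal antibody (1 μg/ml in PBS, pH 7.5), with avidin–biotinylated HRP detection and absorbance read at 490 nm. Concentrations came from linear regression of recombinant hVEGF or mVEGF standard curves.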

[6] = system: Homo sapiens; assay: Inhibition of activated form of pMAPK expression in human GEO tumor xenografts in BALB/c mouse at 1 mg/kg, ip three times a week for 4 weeks measured after 8 weeks by ELISA; assay type: functional, organism-based; set-up: dose 1 mg/kg
[7] = system: Homo sapiens; assay: Potentiation of bevacizumab-induced inhibition of activated form of pMAPK expression in human GEO tumor xenografts in BALB/c mouse at 1 mg/kg, ip three times a week for 4 weeks measured after 8 weeks by ELISA; assay type: functional, organism-based; set-up: dose 1 mg/kg
[8] = system: Homo sapiens; assay: Potentiation of bevacizumab-induced antitumor activity against human GEO tumor xenografted BALB/c mouse at 1 mg/kg, ip three times a week for 4 weeks measured after 8 weeks; assay type: functional, organism-based; set-up: dose 1 mg/kg; how it was run: as §2
[9] = system: LS174T; assay: Potentiation of bevacizumab-induced antitumor activity against human LS174T tumor xenografted BALB/c mouse assessed as induction of necrosis at 1 mg/kg, ip three times for week for 4 weeks measured after 8 weeks; assay type: functional; settings: route intraperitoneal
How it was run: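 LS174T s.c. xenografts (10^7 cells in Matrigel) in nude mice received the combined i.p. schedule (1 mg/kg three times weekly plus bevacizumab 5 mg/kg twice weekly). Necrosis was judged by pathological and immunohistochemical analysis of formalin-fixed paraffin sections (5 μm).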

[10] = system: Homo sapiens; assay: Inhibition of activated form of VEGF expression in human GEO tumor xenografts in BALB/c mouse at 1 mg/kg, ip three times a week for 4 weeks measured after 8 weeks by ELISA; assay type: functional, organism-based; set-up: dose 1 mg/kg
[11] = system: LS174T; assay: Antitumor activity against human LS174T tumor xenografted BALB/c mouse assessed as tumor volume at 1 mg/kg, ip three times a week for 4 weeks measured after 8 weeks; assay type: functional; settings: route intraperitoneal; how it was run: as §1
[12] = system: Homo sapiens; assay: Potentiation of bevacizumab-induced inhibition of mVEGF level in human GEO tumor xenografted in BALB/c mouse at 1 mg/kg, ip three times a week for 4 weeks measured after 8 weeks by ELISA; assay type: functional, organism-based; set-up: dose 1 mg/kg; how it was run: as §4
[13] = system: Homo sapiens; assay: Inhibition of mVEGF level in human GEO tumor xenografted in BALB/c mouse at 1 mg/kg, ip three times a week for 4 weeks measured after 8 weeks by ELISA; assay type: functional, organism-based; set-up: dose 1 mg/kg; how it was run: as §4
[14] = system: Homo sapiens; assay: Potentiation of bevacizumab-induced inhibition of hVEGF level in human GEO tumor xenografts in BALB/c mouse at 1 mg/kg, ip three times a week for 4 weeks measured after 8 weeks by ELISA; assay type: functional, organism-based; set-up: dose 1 mg/kg; how it was run: as §4
[15] = system: HUVEC; assay: Inhibition of adhesion to matrix in HUVEC at 1 uM by cell adhesion assay; assay type: functional, cell-based; settings: Homo sapiens
How it was run: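 Wells were precoated for 1 h with Matrigel (1 mg/ml) or 0.1% BSA in serum-free medium as a negative control. HUVEC (20,000 per well) were then plated in serum-free medium with or without 1 μM test agent, and adherent cells were quantified.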

[16] = system: Homo sapiens; assay: Antitumor activity against human GEO tumor xenografted BALB/c mouse at 1 mg/kg, ip three times a week for 4 weeks measured after 8 weeks; assay type: functional, organism-based; set-up: dose 1 mg/kg; how it was run: as §1
[17] = Potentiation of cetuximab-induced cytotoxicity in human MDA468 cells assessed as lysis at 5 uM by ADCC assay; assay type: functional, MDA-MB-468
How it was run: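 Effector cells were nonadherent PBLs from human PBMCs, preincubated 24 h with or without 5 μM test agent. MDA468 targets were loaded with BATDA, treated with or without cetuximab (10 μg/ml), and mixed with effectors at varying ratios for 2 h at 37°C. Lysis was read by europium fluorescence in the supernatant.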

[18] = system: Homo sapiens; assay: Inhibition of total amount of MAPK and Akt in human GEO tumor xenografts in BALB/c mouse at 1 mg/kg, ip three times a week for 4 weeks measured after 8 weeks by ELISA; assay type: functional, organism-based; set-up: dose 1 mg/kg
[19] = system: Homo sapiens; assay: Potentiation of bevacizumab-induced inhibition of activated form of pAkt expression in human GEO tumor xenografts in BALB/c mouse at 1 mg/kg, ip three times a week for 4 weeks measured after 8 weeks by ELISA; assay type: functional, organism-based; set-up: dose 1 mg/kg
[20] = system: Homo sapiens; assay: Inhibition of activated form of pAkt expression in human GEO tumor xenografts in BALB/c mouse at 1 mg/kg, ip three times a week for 4 weeks measured after 8 weeks by ELISA; assay type: functional, organism-based; set-up: dose 1 mg/kg
[21] = system: Homo sapiens; assay: Potentiation of bevacizumab-induced inhibition of activated form of VEGF expression in human GEO tumor xenografts in BALB/c mouse at 1 mg/kg, ip three times a week for 4 weeks measured after 8 week by ELISA; assay type: functional, organism-based; set-up: dose 1 mg/kg
[22] = system: HUVEC; assay: Inhibition of VEGF-stimulated capillary tube formation in HUVEC at 1 uM; assay type: functional, cell-based; settings: Homo sapiens; how it was run: as §3
[23] = system: LS174T; assay: Potentiation of bevacizumab-induced antitumor activity against human LS174T tumor xenografted BALB/c mouse at 1 mg/kg, ip three times a week for 4 weeks measured after 8 weeks; assay type: functional; settings: route intraperitoneal; how it was run: as §2

With `Cc1cn([C@H]2C[C@H](OP(O)(=S)OC[C@H]3O[C@@H](n4ccc(N)nc4=O)[C@H](O)[C@@H]3OP(O)(=S)OC[C@H]3O[C@@H](n4cc(C)c(=O)[nH]c4=O)C[C@@H]3OP(O)(=S)OC[C@H]3O[C@@H](n4cnc5c(=O)nc(N)[nH]c54)[C@H](O)[C@@H]3OP(O)(=S)OC[C@H]3O[C@@H](n4cnc5c(N)ncnc54)[C@H](O)[C@@H]3OP(O)(=S)OC[C@H]3O[C@@H](n4ccc(N)nc4=O)[C@H](O)[C@@H]3OP(O)(=S)OC[C@H]3O[C@@H](n4ccc5c(=O)nc(N)[nH]c54)C[C@@H]3OP(O)(=S)OC[C@H]3O[C@@H](n4cc(C)c(=O)[nH]c4=O)C[C@@H]3OP(O)(=S)OC[C@H]3O[C@@H](n4cc(C)c(=O)[nH]c4=O)C[C@@H]3OP(O)(=S)OC[C@H]3O[C@@H](n4ccc(N)nc4=O)[C@H](O)[C@@H]3OP(O)(=S)OC[C@H]3O[C@@H](n4cc(C)c(=O)[nH]c4=O)C[C@@H]3OP(O)(=S)OCC(O)COP(O)(=S)O[C@H]3C[C@H](n4cc(C)c(=O)[nH]c4=O)O[C@@H]3COP(O)(=S)O[C@H]3[C@@H](O)[C@H](n4ccc(=N)[nH]c4=O)O[C@@H]3COP(O)(=S)O[C@H]3C[C@H](n4cc(C)c(=O)[nH]c4=O)O[C@@H]3COP(O)(=S)O[C@H]3C[C@H](n4cc(C)c(=O)[nH]c4=O)O[C@@H]3COP(O)(=S)O[C@H]3C[C@H](n4ccc5c(=O)nc(N)[nH]c54)O[C@@H]3COP(O)(=S)O[C@H]3[C@@H](O)[C@H](n4ccc(N)nc4=O)O[C@@H]3COP(O)(=S)O[C@H]3[C@@H](O)[C@H](n4cnc5c(N)ncnc54)O[C@@H]3COP(O)(=S)O[C@H]3[C@@H](O)[C@H](n4cnc5c(=O)nc(N)[nH]c54)O[C@@H]3COP(O)(=S)O[C@H]3C[C@H](n4cc(C)c(=O)[nH]c4=O)O[C@@H]3COP(O)(=S)O[C@H]3[C@@H](O)[C@H](n4ccc(N)nc4=O)O[C@@H]3COP(O)(=S)O[C@H]3C[C@H](n4cc(C)c(=O)[nH]c4=O)O[C@@H]3CO)[C@@H](CO)O2)c(=O)[nH]c1=O` (stereo partly drawn) as the compound, how does the Activity [1] read?
Its Activity is “inactive”.

What about the Activity [2] of the same compound?
Its Activity is “Active”.

And the Activity [3]?
The Activity was 0.15 cm3.

And the Activity [4]?
Its Activity is “Active”.

What about the Activity [5] of the same compound?
The Activity was “Active”.

And the Activity [6]?
Its Activity is “Active”.

What about the Activity [7] of the same compound?
The Activity was “Active”.

And the Activity [8]?
The Activity was “Active”.

And the Activity [9]?
The Activity was 90%.

What about the Activity [10] of the same compound?
The Activity was “Active”.

And the Activity [11]?
Its Activity is 1.6 cm3.

And the Activity [12]?
Its Activity is “inactive”.

What about the Activity [13] of the same compound?
The Activity was “inactive”.

And the Activity [14]?
The Activity was “Active”.

And the Activity [15]?
Its Activity is “Active”.

What about the Activity [16] of the same compound?
The Activity was “Active”.

And the Activity [17]?
The Activity was 60%.

And the Activity [18]?
Its Activity is “inactive”.

What about the Activity [19] of the same compound?
Its Activity is “Active”.

What about the Activity [20] of the same compound?
The Activity was “Active”.

What about the Activity [21] of the same compound?
The Activity was “Active”.

And the Activity [22]?
Its Activity is “Active”.

What about the Activity [23] of the same compound?
Its Activity is 95%.
